Drawing on ChEMBL document CHEMBL1129388, “Structure-activity modifications of the HIV-1 inhibitors (+)-calanolide A and (-)-calanolide B” (J Med Chem, 1996), this text covers IC50, TI and EC50 for 13 compounds.

Test [1] concerns CEM-SS. As to the kind of experiment: Using the XTT assay for cell viability, inhibitory concentration to protect human lymphoblastoid CEM-SS cells from the cytopathic effects of HIV-1 (RF strain) was determined. Type of test: functional, cell-based. The gist of the method:
(§1)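 Values reported as averages of quadruplicate determinations.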

Test [2] is described as follows: Ratio of inhibitory concentration to that of effective concentration for protection of CEM-SS cells from cytopathic effects of HIV-1 (RF strain). Type of test: functional. The gist of the method:
(§2)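 In vitro therapeutic index taken as IC50 divided by EC50.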

Test [3] has as its system CEM-SS. As to the kind of experiment: Using the XTT assay for cell viability, effective concentration to protect human lymphoblastoid CEM-SS cells from the cytopathic effects of HIV-1 (RF strain) was determined. Type of test: functional, cell-based. The procedure, abridged:
as §1

Test [4] concerns CEM-SS. As to the kind of experiment: Using the XTT assay for cell viability, inhibitory concentration to protect human lymphoblastoid CEM-SS cells from the cytopathic effects of HIV-1 (RF strain) was determined; c - not measurabel. Type of test: functional, cell-based. The gist of the method: as §1
Test [5] has as its system CEM-SS. As to the kind of experiment: Using the XTT assay for cell viability, effective concentration to protect human lymphoblastoid CEM-SS cells from the cytopathic effects of HIV-1 (RF strain) was determined; c - not measurabel. The format is functional, cell-based. The procedure, abridged:
as §1

For test [6], the system named is CEM-SS. As to the kind of experiment: Using the XTT assay for cell viability, inhibitory concentration to protect human lymphoblastoid CEM-SS cells from the cytopathic effects of HIV-1 (RF strain) was determined; d - Not independently evaluated; not stable under assay conditions; rapid ly converts to active compound 2 under assay conditions. The format is functional, cell-based.

For test [7], the system named is CEM-SS. As to the kind of experiment: Using the XTT assay for cell viability, effective concentration to protect human lymphoblastoid CEM-SS cells from the cytopathic effects of HIV-1 (RF strain) was determined; d - Not independently evaluated; not stable under assay conditions; rapidl y converts to active compound 2 under assay conditions. The format is functional, cell-based.

In test [8] the test system is CEM-SS. As to the kind of experiment: Ratio of inhibitory concentration to that of effective concentration for protection of CEM-SS cells from cytopathic effects of HIV-1 (RF strain); not measurable. The format is functional, cell-based. The procedure, abridged:
as §2

Test [9] concerns CEM-SS. As to the kind of experiment: Using the XTT assay for cell viability, effective concentration to protect human lymphoblastoid CEM-SS cells from the cytopathic effects of HIV-1 (RF strain) was determined; c - not measurable. The format is functional, cell-based. The gist of the method:
as §1

Test [10] deals with CEM-SS. As to the kind of experiment: Using the XTT assay for cell viability, inhibitory concentration to protect human lymphoblastoid CEM-SS cells from the cytopathic effects of HIV-1 (RF strain) was determined; c - not measurable. Type of test: functional, cell-based. The gist of the method: as §1

Bounds are passed on as bounds.

In the test with CEM-SS [1], `CCCc1cc(=O)oc2c3c(c4c(c12)OC(C)(C)C=C4)O[C@H](C)[C@@H](C)C3=O` had a 50% inhibitory concentration (IC50) of 9.3 µM. Further, the TI in [2] was determined as 62. The compound further had a concentration giving a half-maximal response (EC50) with CEM-SS [3] of 0.15 µM.

Regarding `CCCc1cc(=O)oc2c3c(c4c(c12)OC(C)(C)C=C4)O[C@@H](C)[C@H](C)[C@H]3O` [(-)-CALANOLIDE A], in the test on CEM-SS [4], the IC50 entry is “Not measurable”. For the same compound, the EC50 entry with CEM-SS [5] is “Not measurable”.

On to `CCCc1cc(=O)oc2c3c(c4c(c12)OC(C)(C)CC4)O[C@H](C)[C@@H](C)[C@@H]3O`, for which the half-inhibitory concentration (IC50) with CEM-SS [1] came out at 5.2 µM. Besides, the TI in test [2] came out at 23. For the same compound, a half-maximal response with CEM-SS [3] (EC50) required 0.2 µM.

`CCCc1cc(=O)oc2c3c(c4c(c12)OC(C)(C)CC4)O[C@@H](C)[C@H](C)C3=O`: the half-inhibitory concentration (IC50) in the test with CEM-SS [1] came out at 7.9 µM. Besides, the TI in [2] was determined as 21. The same compound had an EC50 with CEM-SS [3] of 0.37 µM.

Turning to `CCCc1cc(=O)oc2c3c(c4c(c12)OC(C)(C)C=C4)O[C@@H](C)[C@H](C)[C@@H]3N=[N+]=[N-]`, half-maximal inhibition in the test with CEM-SS [1] (IC50) required 5.9 µM. For the same compound, the TI in [2] was 4. Moreover, in the test with CEM-SS [3], a half-maximal response (EC50) required 1.6 µM.

Turning to `CCCc1cc(=O)oc2c3c(c4c(c12)OC(C)(C)C=C4)O[C@@H](C)[C@H](C)[C@@H]3F`, in the test with CEM-SS [6], the 50% inhibitory concentration (IC50) entry is reported as “Not independently evaluated”. Further, in the test on CEM-SS [7], the EC50 entry is reported as “Not independently evaluated”.

As to `CCCc1cc(=O)oc2c3c(c4c(c12)OC(C)(C)C=C4)O[C@@H](C)[C@H](C)[C@@H]3S`, the concentration for half-maximal inhibition (IC50) in the test with CEM-SS [1] is > 150 µM. The TI result in the test with CEM-SS [8] is given as “Not measurable”. The compound also yielded an EC50 in the test with CEM-SS [3] of 8.4 µM.

As for `CCCc1cc(=O)oc2c3c(c4c(c12)OC(C)(C)CC4)O[C@H](C)C(C)=C3`, in the test on CEM-SS [9], the EC50 entry is given as “Not measurable”. The IC50 result in the test on CEM-SS [10] is recorded as “Not measurable”.

Turning to `CCCc1cc(=O)oc2c3c(c4c(c12)OC(C)(C)C=C4)O[C@@H](C)[C@H](C)[C@@H]3O` [COSTATOLIDE], the IC50 in the test with CEM-SS [1] was found to be 5.9 µM. Further, the TI in test [2] was 31. This compound had a 50% effective concentration (EC50) in the test on CEM-SS [3] of 0.2 µM.

In the test with CEM-SS [1], `CCCc1cc(=O)oc2c3c(c4c(c12)OC(C)(C)CC4)O[C@@H](C)[C@H](C)[C@@H]3O` [7,8-DIHYDROCALANOLIDE B] had an IC50 of 8.2 µM. Besides, the TI in [2] came out at 41. In addition, the EC50 in the test with CEM-SS [3] was found to be 0.2 µM.

As for `CCCc1cc(=O)oc2c3c(c4c(c12)OC(C)(C)C=C4)O[C@H](C)[C@@H](C)[C@@H]3O` [CALANOLIDE A], 7.3 µM corresponded to half-maximal inhibition in the test on CEM-SS [1] (IC50). Besides, the TI in [2] came to 40. In the test with CEM-SS [3], this compound registered a concentration giving a half-maximal response (EC50) of 0.18 µM.

`CCCc1cc(=O)oc2c3c(c4c(c12)OC(C)(C)CC4)O[C@@H](C)[C@H](C)[C@@H]3N`: the concentration for half-maximal inhibition (IC50) in the test with CEM-SS [1] stood at 5.8 µM. Also, in test [2], the TI came out at 10. In the test on CEM-SS [3], this compound yielded an EC50 of 0.6 µM.

In the test on CEM-SS [1], `CCCc1cc(=O)oc2c3c(c4c(c12)OC(C)(C)C=C4)O[C@@H](C)[C@H](C)C3=O` gave an IC50 of 8.5 µM. The TI in test [2] came to 24. The compound also showed an EC50 with CEM-SS [3] of 0.4 µM.
